Assay [1] has as its target T1, Androgen receptor (Mus musculus) (UniProt P19091).
T1 sequence (whole entry): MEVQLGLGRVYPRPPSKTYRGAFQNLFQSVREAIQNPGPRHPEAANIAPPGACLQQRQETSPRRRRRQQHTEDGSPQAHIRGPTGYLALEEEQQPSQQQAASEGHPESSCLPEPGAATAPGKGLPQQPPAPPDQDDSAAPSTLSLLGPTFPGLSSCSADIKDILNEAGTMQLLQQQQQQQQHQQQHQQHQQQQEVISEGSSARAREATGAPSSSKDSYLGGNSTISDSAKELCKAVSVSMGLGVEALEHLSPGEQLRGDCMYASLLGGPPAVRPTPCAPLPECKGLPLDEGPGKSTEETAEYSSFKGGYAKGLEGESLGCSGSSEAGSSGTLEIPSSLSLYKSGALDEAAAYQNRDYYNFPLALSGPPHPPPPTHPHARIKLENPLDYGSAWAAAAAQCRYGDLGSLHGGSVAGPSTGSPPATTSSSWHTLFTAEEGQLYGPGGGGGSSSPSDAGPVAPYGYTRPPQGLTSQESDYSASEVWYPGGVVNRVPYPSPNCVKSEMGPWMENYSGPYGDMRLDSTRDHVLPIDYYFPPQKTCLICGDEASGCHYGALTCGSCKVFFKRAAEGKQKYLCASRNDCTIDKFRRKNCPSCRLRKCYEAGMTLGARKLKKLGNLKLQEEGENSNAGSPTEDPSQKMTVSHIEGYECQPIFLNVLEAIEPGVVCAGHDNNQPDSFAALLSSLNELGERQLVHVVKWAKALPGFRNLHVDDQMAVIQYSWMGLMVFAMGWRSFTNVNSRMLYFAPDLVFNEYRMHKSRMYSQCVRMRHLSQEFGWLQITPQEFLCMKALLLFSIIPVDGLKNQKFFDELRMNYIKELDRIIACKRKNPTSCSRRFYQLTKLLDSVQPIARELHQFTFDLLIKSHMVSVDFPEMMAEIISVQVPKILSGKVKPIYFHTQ
The experiment in a line: Agonist activity at AR in mouse SC3 cells assessed as effect on cell proliferation after 3 days by CCK8 assay. Type of assay: cell-based. The gist of the method:
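SC-3 cells diluted to 20,000 cells/mL in MEM α with 2% charcoal-stripped FBS, seeded and held 24 h, then given serial dilutions of compound alone (DMSO as dilution control). Incubated 3 days at 37°C, 5% CO2. WST-8 (Cell Counting Kit-8) added for 2 h, absorbance read at 450 nm.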

The target in assay [2] is T1, Androgen receptor (Mus musculus). The experiment in a line: Antagonist activity at AR in mouse SC3 cells assessed as inhibition of DHT-induced cell proliferation at 10 uM after 3 days by CCK8 assay relative to control. Type of assay: cell-based. The gist of the method: (§1)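 SC-3 cells diluted to 20,000 cells/mL in MEM α with 2% charcoal-stripped FBS, seeded and held 24 h, then given compound or DMSO with 1 nM DHT for 3 days at 37°C, 5% CO2. Read-out: WST-8 (CCK-8) for 2 h, absorbance at 450 nm. Compounds screened first at 10 µM. IC50 measured over 0.01–10 µM when inhibition exceeded 50%, taken as the level halving DHT-induced growth versus control. Triplicate or more.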
In general terms: Tetrazolium dyes change colour on reduction, which living cells bring about.

In a further assay the test system is PC-3. The experiment in a line: Antiproliferative activity against human PC3 cells assessed as inhibition of cell proliferation after 3 days in presence of DHT by WST8 assay. Type of assay: functional, cell-based. The method in brief:
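PC-3 cells kept in RPMI-1640 with 10% FBS, then diluted to 20,000 cells/mL in RPMI-1640 with 10% charcoal-stripped FBS. Seeded and held 24 h, then given serial dilutions of compound or DMSO with 1 nM DHT for 3 days. WST-8 added for 2 h, absorbance at 450 nm. Viability normalized to vehicle-treated cells as 1.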

Assay [3] in a line: Antagonist activity at AR in mouse SC3 cells assessed as inhibition of DHT-induced cell proliferation after 3 days by CCK8 assay.
The target in assay [4] is T1, Androgen receptor (Mus musculus). Nature of the assay: Antagonist activity at AR in mouse SC3 cells assessed as inhibition of DHT-induced cell proliferation up to 10 uM after 3 days by CCK8 assay. The class given is cell-based. The gist of the method: as §1

The source made the active and inactive calls. The rule behind the calls is not given here.

On to `CN(C)c1ccc(C(=O)Nc2cccc(Oc3ccc(O)cc3)c2)cc1`, for which, in assay [1], the outcome was inactive. The inhibition (as a rule, the change of the read-out against control, counted positive when it falls) in assay [2] is more than 50%.

On to `COc1cccc(C(=O)Nc2ccc(Oc3ccc(O)cc3)c(F)c2)c1`, for which the result in assay [1] was inactive. Moreover, the inhibition is more than 50% in assay [2] and “Dose-dependent effect” with PC-3.

On to `COc1cccc(C(=O)Nc2ccc(Oc3ccc(O)cc3)c(C)c2)c1`, for which the inhibition is more than 50% in assay [2] and “Dose-dependent effect” with PC-3. Also, the IC50 (commonly the concentration that inhibits the measured activity by half) in assay [3] is 0.75 µM.

Regarding `COc1ccc(C(=O)Nc2cccc(Oc3cccc(O)c3)c2)cc1`, the result in assay [1] was inactive.

`CN(C)c1cccc(C(=O)Nc2cccc(Oc3cccc(O)c3)c2)c1`: the result in assay [1] was inactive.

Take `COc1cccc(C(=O)N(C)c2ccc(Oc3ccc(O)cc3)c(C)c2)c1`: the outcome in assay [1] was inactive. For the same compound, the inhibition in assay [2] is more than 50%.

As to `COc1cccc(C(=O)N(C)c2cccc(Oc3ccc(O)cc3)c2)c1`, the result in assay [1] was inactive. In addition, the inhibition result in assay [4] was “inactive”.

As to `COc1ccccc1C(=O)Nc1cccc(Oc2ccc(O)cc2)c1`, the result in assay [1] was inactive.

In the case of `COc1cccc(C(=O)Nc2ccc(Oc3ccc(O)cc3)cc2O)c1`, the outcome in assay [1] was inactive. For the same compound, the inhibition entry in assay [4] is “inactive”.

As for `COc1ccccc1C(=O)Nc1cccc(Oc2cccc(O)c2)c1`, the outcome in assay [1] was inactive. The inhibition entry in assay [4] was “inactive”.

As to `COc1cccc(C(=O)Nc2cccc(Oc3ccc(O)cc3)c2)c1`, the outcome in assay [1] was inactive. In addition, the inhibition result in assay [4] was “inactive”.

Regarding `COc1ccc(C(=O)Nc2cccc(Oc3ccc(O)cc3)c2)cc1`, the result in assay [1] was inactive.

Consider `COc1ccccc1C(=O)Nc1ccc(Oc2cccc(O)c2)cc1`, for which the result in assay [1] was inactive. Further, the inhibition result in assay [4] was “inactive”.

With `CN(C)c1ccc(C(=O)Nc2ccc(Oc3cccc(O)c3)cc2)cc1`, in assay [1], the result was inactive. Also, in assay [2], the inhibition was more than 50%.

Consider `COc1cccc(C(=O)Nc2cc(F)c(Oc3ccc(O)cc3)c(F)c2)c1`, for which the result in assay [1] was inactive. The inhibition in assay [2] was more than 50%; in the assay with PC-3, “Dose-dependent effect”.

For the compound `COc1ccc(C(=O)Nc2cc(Oc3ccc(O)cc3)ccc2C)cc1`, the outcome in assay [1] was inactive.

Regarding `CN(C)c1cccc(C(=O)Nc2cccc(Oc3ccc(O)cc3)c2)c1`, the outcome in assay [1] was inactive. Also, the inhibition entry in assay [4] is “inactive”.

With `COc1cccc(C(=O)Nc2ccc(Oc3ccc(O)cc3)cc2F)c1`, the outcome in assay [1] was inactive. Besides, the inhibition in assay [2] is more than 50%; with PC-3, “Dose-dependent effect”.

With `CN(C)c1ccccc1C(=O)Nc1ccc(Oc2cccc(O)c2)cc1`, the result in assay [1] was inactive. The inhibition entry in assay [4] was “inactive”.

As for `CN(C)c1cccc(C(=O)Nc2ccc(Oc3cccc(O)c3)cc2)c1`, in assay [1], the result was inactive. The inhibition result in assay [4] is “inactive”.

Turning to `COc1cccc(C(=O)Nc2ccc(Oc3ccc(O)cc3)c(Br)c2)c1`, the result in assay [1] was inactive. Also, the inhibition in assay [2] is more than 50%.

For the compound `COc1cccc(C(=O)Nc2ccc(Oc3ccc(O)cc3)c(C(F)(F)F)c2)c1`, in assay [1], the result was inactive. The inhibition in assay [2] is more than 50%.

`CN(C)c1ccccc1C(=O)Nc1cccc(Oc2cccc(O)c2)c1`: the outcome in assay [1] was inactive. Besides, the inhibition entry in assay [4] was “inactive”.

On to `COc1cccc(C(=O)Nc2ccc(Oc3ccc(O)cc3)cc2OC)c1`, for which the outcome in assay [1] was inactive. In addition, the inhibition in assay [2] is more than 50%.

Turning to `COc1ccc(C(=O)Nc2ccc(Oc3cccc(O)c3)cc2)cc1`, the result in assay [1] was inactive. Moreover, the inhibition entry in assay [4] was “inactive”.

In the case of `CN(C)c1ccccc1C(=O)Nc1cccc(Oc2ccc(O)cc2)c1`, the outcome in assay [1] was inactive. The inhibition in assay [2] is more than 50%.

In the case of `COc1ccc(C(=O)N(C)c2cccc(Oc3ccc(O)cc3)c2)cc1`, the result in assay [1] was inactive. In assay [4], the inhibition entry was “inactive”.

Consider `COc1ccc(C(=O)Nc2ccc(C)c(Oc3ccc(O)cc3)c2)cc1`, for which, in assay [1], the result was inactive.

Turning to `COc1cccc(C(=O)Nc2ccc(Oc3ccc(O)cc3)c(F)c2F)c1`, the outcome in assay [1] was inactive. Further, the inhibition in assay [2] is more than 50%; in the assay with PC-3, “Dose-dependent effect”.

For `COc1cccc(C(=O)Nc2cc(Cl)c(Oc3ccc(O)cc3)c(Cl)c2)c1`, in assay [1], the result was inactive. Also, the inhibition in assay [2] was more than 50%; with PC-3 it was “Dose-dependent effect”.

`COc1cccc(C(=O)Nc2ccc(Oc3ccc(O)cc3)c(Cl)c2)c1`: the outcome in assay [1] was inactive. Further, the inhibition in assay [2] is more than 50%; in the assay with PC-3, “Dose-dependent effect”.

For the compound `C[C@](O)(CS(=O)(=O)c1ccc(F)cc1)C(=O)Nc1ccc(C#N)c(C(F)(F)F)c1`, the inhibition entry in the assay with PC-3 is “inactive”.

As to `COc1ccc(C(=O)Nc2cccc(Oc3ccc(O)cc3)c2C)cc1`, in assay [1], the result was inactive.

Regarding `COc1cccc(C(=O)Nc2cccc(Oc3cccc(O)c3)c2)c1`, in assay [1], the result was inactive.

In the case of `COc1cccc(C(=O)Nc2ccc(Oc3ccc(O)cc3)cc2Cl)c1`, the outcome in assay [1] was inactive. Also, the inhibition in assay [2] is more than 50%.

Turning to `COc1ccccc1C(=O)Nc1ccc(C)c(Oc2ccc(O)cc2)c1`, the outcome in assay [1] was inactive. In addition, the inhibition in assay [2] is more than 50%.

Turning to `COc1cccc(C(=O)Nc2ccc(Oc3cccc(O)c3)cc2)c1`, the outcome in assay [1] was inactive.

For `COc1cccc(C(=O)Nc2ccc(Oc3ccc(O)cc3)cc2C)c1`, the outcome in assay [1] was inactive. For the same compound, the inhibition in assay [2] was more than 50%.

Consider `COc1cccc(C(=O)Nc2ccc(Oc3ccc(O)cc3)c(C#N)c2)c1`, for which the outcome in assay [1] was inactive. For the same compound, the inhibition entry in assay [4] is “inactive”.

Source of the values: ChEMBL document CHEMBL4152364, “Structure-activity relationship of novel (benzoylaminophenoxy)phenol derivatives as anti-prostate cancer agents” (Bioorg Med Chem, 2018).
